# Laboratory results: ChEMBL document CHEMBL4033786, “Discovery of Novel 1-Cyclopentenyl-3-phenylureas as Selective, Brain Penetrant, and Orally Bioavailable CXCR2 Antagonists” (J Med Chem, 2018)
# Assays:
# [1] = molecular target: T1, C-C chemokine receptor type 3 (Homo sapiens, UniProt P51677); experiment: Agonist activity at CCR3 (unknown origin)
# Procedure, shortened: (§1)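 β-arrestin assays run in both agonist and antagonist modes across a panel of 18 CXC and CC chemokine receptors.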
# [2] = Cmax in dog at 1.29 mg/kg, po measured up to 4 hrs post dose; format: ADME, organism-based, Canis lupus familiaris; design: dose 1.29 mg/kg, route oral; conditions: in vivo
# [3] = molecular target: T2, C-C chemokine receptor type 7 (Homo sapiens, UniProt P32248); experiment: Antagonist activity at CCR7 (unknown origin); procedure, shortened: as §1
# T2 sequence (P32248 whole entry): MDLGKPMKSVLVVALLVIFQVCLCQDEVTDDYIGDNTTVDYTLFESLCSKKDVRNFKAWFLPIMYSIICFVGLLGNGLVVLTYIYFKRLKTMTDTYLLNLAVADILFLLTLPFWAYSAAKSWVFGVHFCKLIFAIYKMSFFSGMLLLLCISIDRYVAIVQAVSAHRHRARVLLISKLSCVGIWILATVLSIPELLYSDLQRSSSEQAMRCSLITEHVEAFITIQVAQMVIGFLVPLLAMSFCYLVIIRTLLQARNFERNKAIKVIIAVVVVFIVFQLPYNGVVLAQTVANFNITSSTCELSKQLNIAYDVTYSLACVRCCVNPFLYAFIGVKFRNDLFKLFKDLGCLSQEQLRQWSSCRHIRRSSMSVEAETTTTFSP
# [4] = molecular target: C-X-C chemokine receptor type 4 (Homo sapiens, UniProt P61073); experiment: Agonist activity at CXCR4 (unknown origin); procedure, shortened: as §1
# Chain of C-X-C chemokine receptor type 4 (P61073 whole entry): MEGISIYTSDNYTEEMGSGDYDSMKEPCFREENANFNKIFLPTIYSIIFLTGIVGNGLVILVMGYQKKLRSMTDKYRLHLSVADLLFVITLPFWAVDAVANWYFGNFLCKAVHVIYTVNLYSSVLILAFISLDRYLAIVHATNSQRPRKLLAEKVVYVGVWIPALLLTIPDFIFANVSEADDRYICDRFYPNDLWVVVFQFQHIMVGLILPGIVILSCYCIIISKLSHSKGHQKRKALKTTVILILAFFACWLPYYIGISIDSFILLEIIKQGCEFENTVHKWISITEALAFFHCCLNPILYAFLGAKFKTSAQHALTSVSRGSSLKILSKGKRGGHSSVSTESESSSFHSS
# [5] = molecular target: T3, C-C chemokine receptor type 6 (Homo sapiens, UniProt P51684); experiment: Antagonist activity at CCR6 (unknown origin); procedure, shortened: as §1
# T3 sequence (P51684 whole entry): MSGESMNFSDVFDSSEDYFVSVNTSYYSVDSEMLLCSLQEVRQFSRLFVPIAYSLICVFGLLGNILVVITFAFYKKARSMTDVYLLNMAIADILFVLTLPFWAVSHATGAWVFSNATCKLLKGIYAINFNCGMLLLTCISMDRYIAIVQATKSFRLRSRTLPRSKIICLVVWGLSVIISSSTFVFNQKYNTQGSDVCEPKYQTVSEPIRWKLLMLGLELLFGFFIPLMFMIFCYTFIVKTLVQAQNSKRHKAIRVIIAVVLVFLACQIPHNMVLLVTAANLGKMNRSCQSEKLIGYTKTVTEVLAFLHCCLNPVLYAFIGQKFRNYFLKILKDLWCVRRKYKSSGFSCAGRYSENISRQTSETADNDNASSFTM
# [6] = molecular target: T2, C-C chemokine receptor type 7; experiment: Agonist activity at CCR7 (unknown origin); procedure, shortened: as §1
# [7] = molecular target: T4, C-X-C chemokine receptor type 1 (Homo sapiens, UniProt P25024); experiment: Antagonist activity at CXCR1 (unknown origin)
# T4 sequence (P25024 whole entry): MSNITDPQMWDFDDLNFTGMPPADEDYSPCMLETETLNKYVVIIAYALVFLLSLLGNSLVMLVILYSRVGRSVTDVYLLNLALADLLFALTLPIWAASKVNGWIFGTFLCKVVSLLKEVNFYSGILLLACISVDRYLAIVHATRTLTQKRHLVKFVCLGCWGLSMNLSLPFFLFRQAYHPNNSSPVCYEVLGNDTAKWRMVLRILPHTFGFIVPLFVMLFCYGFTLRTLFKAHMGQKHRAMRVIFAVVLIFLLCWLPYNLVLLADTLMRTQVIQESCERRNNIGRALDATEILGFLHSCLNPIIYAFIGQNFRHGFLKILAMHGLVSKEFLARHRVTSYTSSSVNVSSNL
# Procedure, shortened: (§2)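 Part of an 18-receptor CXC/CC chemokine receptor panel, each receptor run in β-arrestin recruitment assays in both agonist and antagonist modes.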
# [8] = molecular target: T5, CX3C chemokine receptor 1 (Homo sapiens, UniProt P49238); experiment: Antagonist activity at CX3CR1 (unknown origin); procedure, shortened: as §1
# T5 sequence (P49238 whole entry): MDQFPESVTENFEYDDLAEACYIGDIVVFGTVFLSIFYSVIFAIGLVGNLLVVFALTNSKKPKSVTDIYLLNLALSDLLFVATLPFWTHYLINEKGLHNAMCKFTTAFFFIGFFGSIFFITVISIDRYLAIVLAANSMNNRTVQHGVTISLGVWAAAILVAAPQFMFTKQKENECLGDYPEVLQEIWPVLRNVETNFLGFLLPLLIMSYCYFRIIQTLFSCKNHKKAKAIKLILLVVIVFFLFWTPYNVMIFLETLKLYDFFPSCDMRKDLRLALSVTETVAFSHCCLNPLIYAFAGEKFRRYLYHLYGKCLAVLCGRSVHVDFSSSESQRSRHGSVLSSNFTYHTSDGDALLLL
# [9] = molecular target: T6, C-C chemokine receptor type 4 (Homo sapiens, UniProt P51679); experiment: Antagonist activity at CCR4 (unknown origin); procedure, shortened: as §1
# T6 sequence (P51679 whole entry): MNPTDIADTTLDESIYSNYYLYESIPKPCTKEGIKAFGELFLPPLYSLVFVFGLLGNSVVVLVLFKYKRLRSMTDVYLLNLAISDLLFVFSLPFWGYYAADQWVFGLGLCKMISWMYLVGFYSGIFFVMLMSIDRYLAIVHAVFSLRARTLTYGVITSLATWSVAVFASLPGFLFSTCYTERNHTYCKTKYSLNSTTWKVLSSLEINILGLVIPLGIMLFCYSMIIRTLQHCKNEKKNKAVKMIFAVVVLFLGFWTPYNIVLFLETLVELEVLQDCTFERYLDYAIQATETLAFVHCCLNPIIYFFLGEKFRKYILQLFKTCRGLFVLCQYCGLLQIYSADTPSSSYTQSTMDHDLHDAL
# Mus musculus = experiment: Antiinflammatory activity in C57Bl/6 mouse air pouch model assessed as inhibition of carrageenan-induced neutrophil infiltration administered po bid starting from day 3 post air reinflation at 4 hrs post carrageenan induction measured on day 6 post last dose; format: functional, organism-based
# Procedure, shortened: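 Male C57Bl/6 mice aged 6–8 weeks received 5 mL air dorsally under pentobarbital on day 0, with 2.5 mL re-inflations on days 3 and 6. Oral dosing of vehicle or 1, 3 or 10 mg/kg BID ran from day 3; on day 6 dosing preceded re-inflation and 1 mL 2% carrageenan. At 4 h the pouch was lavaged with 4 mL PBS, and neutrophils were counted on Giemsa-stained cytospins as % of vehicle. One-way ANOVA with Bonferroni.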
# [10] = Elimination half life in Wistar rat at 0.98 mg/kg, iv measured up to 4 hrs post dose; format: ADME, organism-based; conditions: in vivo, read-out: beta t1/2 (converted)
# [11] = molecular target: T7, Atypical chemokine receptor 3 (Homo sapiens, UniProt P25106); experiment: Agonist activity at CXCR7 (unknown origin); procedure, shortened: as §1
# T7 sequence (P25106 whole entry): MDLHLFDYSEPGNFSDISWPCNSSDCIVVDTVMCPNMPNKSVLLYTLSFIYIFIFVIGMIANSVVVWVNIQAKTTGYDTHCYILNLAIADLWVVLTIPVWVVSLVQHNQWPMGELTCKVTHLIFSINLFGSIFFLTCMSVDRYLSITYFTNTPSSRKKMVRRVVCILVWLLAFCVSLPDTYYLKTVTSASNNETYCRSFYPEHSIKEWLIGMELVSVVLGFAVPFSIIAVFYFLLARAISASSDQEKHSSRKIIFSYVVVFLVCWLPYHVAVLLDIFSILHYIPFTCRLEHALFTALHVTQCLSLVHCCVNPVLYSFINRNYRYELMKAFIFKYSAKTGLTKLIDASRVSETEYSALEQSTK
# [12] = molecular target: T6, C-C chemokine receptor type 4; experiment: Agonist activity at CCR4 (unknown origin); procedure, shortened: as §1
# [13] = molecular target: C-X-C chemokine receptor type 3 (Homo sapiens, UniProt P49682); experiment: Antagonist activity at CXCR3 (unknown origin); procedure, shortened: as §1
# Chain of C-X-C chemokine receptor type 3 (P49682 whole entry): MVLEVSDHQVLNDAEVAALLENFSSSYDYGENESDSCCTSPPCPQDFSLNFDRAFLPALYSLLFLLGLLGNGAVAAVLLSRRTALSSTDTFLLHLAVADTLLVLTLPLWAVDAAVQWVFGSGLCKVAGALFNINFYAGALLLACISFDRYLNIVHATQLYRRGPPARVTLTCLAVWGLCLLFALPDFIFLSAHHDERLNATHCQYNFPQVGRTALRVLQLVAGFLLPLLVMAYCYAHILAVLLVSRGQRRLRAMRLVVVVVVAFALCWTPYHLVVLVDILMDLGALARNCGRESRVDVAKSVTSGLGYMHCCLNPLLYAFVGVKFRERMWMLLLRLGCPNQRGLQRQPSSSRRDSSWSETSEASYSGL
# [14] = molecular target: T5, CX3C chemokine receptor 1; experiment: Agonist activity at CX3CR1 (unknown origin); procedure, shortened: as §1
# [15] = Intrinsic clearance in dog hepatocytes; format: ADME, cell-based, Canis lupus familiaris, Hepatocyte
# [16] = molecular target: C-X-C chemokine receptor type 2 (Mus musculus, UniProt P35343); experiment: Antagonist activity at CXCR2 in C57 mouse whole blood assessed as inhibition of GROalpha-stimulated CD11b upregulation preincubated for 2 hr followed by GROalpha stimulation measured after 10 mins by FITC-staining based FACS analysis
# Chain of C-X-C chemokine receptor type 2 (Mus musculus, UniProt P35343) (P35343 whole entry): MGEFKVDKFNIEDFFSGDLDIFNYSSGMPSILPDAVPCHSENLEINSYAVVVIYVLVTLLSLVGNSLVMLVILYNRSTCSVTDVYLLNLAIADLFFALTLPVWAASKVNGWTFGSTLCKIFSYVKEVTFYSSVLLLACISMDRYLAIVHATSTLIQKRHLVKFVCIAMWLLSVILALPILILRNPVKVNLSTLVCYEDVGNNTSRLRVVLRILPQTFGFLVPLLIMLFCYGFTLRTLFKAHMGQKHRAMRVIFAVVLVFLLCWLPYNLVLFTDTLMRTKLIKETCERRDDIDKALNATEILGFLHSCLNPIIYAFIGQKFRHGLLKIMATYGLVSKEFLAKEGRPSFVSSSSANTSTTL
# [17] = Solubility of compound in fasted state simulated intestinal fluid measured after 4 hrs; format: physicochemical
# Procedure, shortened: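 Solubility in FaSSIF, read after 4 h incubation.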
# [18] = Oral bioavailability in Wistar rat at 2.41 mg/kg measured up to 4 hrs after dose; format: ADME, organism-based; conditions: in vivo
# [19] = Volume of distribution at steady state in Wistar rat at 0.98 mg/kg, iv measured up to 4 hrs post dose; format: ADME, organism-based; conditions: in vivo, read-out: Vdss
# [20] = molecular target: C-C chemokine receptor type 5 (Homo sapiens, UniProt P51681); experiment: Antagonist activity at CCR5 (unknown origin); procedure, shortened: as §1
# Chain of C-C chemokine receptor type 5 (P51681 whole entry): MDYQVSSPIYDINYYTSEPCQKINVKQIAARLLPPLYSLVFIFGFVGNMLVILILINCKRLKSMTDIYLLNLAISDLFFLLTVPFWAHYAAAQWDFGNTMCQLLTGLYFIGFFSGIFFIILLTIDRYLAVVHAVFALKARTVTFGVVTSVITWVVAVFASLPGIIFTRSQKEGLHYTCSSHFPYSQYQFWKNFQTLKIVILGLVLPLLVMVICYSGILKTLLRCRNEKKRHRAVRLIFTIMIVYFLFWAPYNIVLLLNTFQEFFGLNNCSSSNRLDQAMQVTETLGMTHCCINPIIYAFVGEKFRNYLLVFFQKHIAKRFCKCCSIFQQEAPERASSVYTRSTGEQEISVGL
# [21] = Passive permeability in MDCK2-MDR1 cells transduced with BacMam2-BCRP at 3 uM after 90 mins by Transwell assay; format: ADME, cell-based, Canis lupus familiaris, MDCK-MDR1; conditions: dog; read-out: permeability
# Procedure, shortened: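 MDCKII-MDR1 cells transduced with BacMam2-BCRP and grown in Transwells. Compound at 3 μM, in duplicate, was incubated 90 min A→B (and B→A) with and without GF120918 (5 μM, dual P-gp/BCRP inhibitor). Passive permeability (Pexact, nm/s) was calculated by an equation from earlier work. The permeability ratio is A→B permeability with GF120918 over A→B permeability without it.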
# [22] = Elimination half life in dog at 0.85 mg/kg, iv measured up to 4 hrs post dose; format: ADME, organism-based, Canis lupus familiaris; conditions: in vivo, read-out: beta t1/2 (converted)
# [23] = molecular target: T8, C-C chemokine receptor type 2 (Homo sapiens, UniProt P41597); experiment: Agonist activity at CCR2 (unknown origin); procedure, shortened: as §1
# T8 sequence (P41597 whole entry): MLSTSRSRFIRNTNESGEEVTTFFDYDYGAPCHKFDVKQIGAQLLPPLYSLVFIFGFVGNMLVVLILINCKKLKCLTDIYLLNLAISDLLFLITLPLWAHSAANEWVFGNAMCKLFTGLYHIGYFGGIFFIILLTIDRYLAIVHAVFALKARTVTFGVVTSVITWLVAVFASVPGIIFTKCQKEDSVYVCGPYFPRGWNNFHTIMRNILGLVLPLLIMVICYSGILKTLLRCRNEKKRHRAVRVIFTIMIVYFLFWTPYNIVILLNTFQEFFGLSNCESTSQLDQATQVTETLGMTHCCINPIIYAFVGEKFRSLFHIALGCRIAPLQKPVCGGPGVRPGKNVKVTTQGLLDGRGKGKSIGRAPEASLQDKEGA
# [24] = Intrinsic clearance in rat hepatocytes; format: ADME, cell-based, Hepatocyte
# [25] = Tmax in dog at 1.29 mg/kg, po measured up to 4 hrs post dose; format: ADME, organism-based, Canis lupus familiaris; conditions: in vivo
# [26] = molecular target: T8, C-C chemokine receptor type 2; experiment: Antagonist activity at CCR2 (unknown origin); procedure, shortened: as §1
# [27] = molecular target: T3, C-C chemokine receptor type 6; experiment: Agonist activity at CCR6 (unknown origin); procedure, shortened: as §1
# [28] = molecular target: T4, C-X-C chemokine receptor type 1; experiment: Agonist activity at CXCR1 (unknown origin); procedure, shortened: as §2
# Rattus norvegicus [29] = experiment: Dose normalized AUC (0 to infinity) in Wistar rat at 0.98 mg/kg, iv measured up to 4 hrs post dose; format: ADME, organism-based; conditions: in vivo
# [30] = molecular target: T9, C-X-C chemokine receptor type 2 (Homo sapiens, UniProt P25025); experiment: Agonist activity at TEV protease cleavage site linked GAL4-VP16-fused recombinant human CXCR2 expressed in cells assessed as induction of beta-arrestin recruitment by CCF4-AM-fluorescence based FRET assay; format: cell-based
# T9 sequence (P25025 whole entry): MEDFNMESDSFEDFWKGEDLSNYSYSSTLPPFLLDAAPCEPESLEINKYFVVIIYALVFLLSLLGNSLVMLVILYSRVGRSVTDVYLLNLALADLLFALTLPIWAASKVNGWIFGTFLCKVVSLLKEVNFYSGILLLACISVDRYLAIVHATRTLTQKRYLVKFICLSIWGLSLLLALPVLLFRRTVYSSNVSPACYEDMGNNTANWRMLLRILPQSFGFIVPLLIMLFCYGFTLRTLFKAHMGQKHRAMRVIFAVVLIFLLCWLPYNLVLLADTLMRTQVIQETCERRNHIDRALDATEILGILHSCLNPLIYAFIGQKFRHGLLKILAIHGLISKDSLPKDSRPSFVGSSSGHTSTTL
# Procedure, shortened: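 Part of an 18-receptor chemokine panel run in agonist and antagonist modes. Stable line carrying human CXCR2 linked to a TEV site and Gal4-VP16 was starved 24 h at 37 °C, 5% CO2, and incubated overnight with compound dispensed in DMSO. CCF4-AM substrate was loaded for 2 h at room temperature in the dark. Read-out was the background-subtracted 460/530 nm ratio, with sigmoidal curve fit.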
# [31] = molecular target: T7, Atypical chemokine receptor 3; experiment: Antagonist activity at CXCR7 (unknown origin); procedure, shortened: as §1
# [32] = Intrinsic clearance in human hepatocytes; format: ADME, cell-based, Hepatocyte
# Rattus norvegicus [33] = experiment: Dose normalized AUC (0 to infinity) in Wistar rat at 2.41 mg/kg, po measured up to 4 hrs post dose; format: ADME, organism-based; conditions: in vivo
# [34] = molecular target: T1, C-C chemokine receptor type 3; experiment: Antagonist activity at CCR3 (unknown origin); procedure, shortened: as §1
# T1 sequence (P51677 whole entry): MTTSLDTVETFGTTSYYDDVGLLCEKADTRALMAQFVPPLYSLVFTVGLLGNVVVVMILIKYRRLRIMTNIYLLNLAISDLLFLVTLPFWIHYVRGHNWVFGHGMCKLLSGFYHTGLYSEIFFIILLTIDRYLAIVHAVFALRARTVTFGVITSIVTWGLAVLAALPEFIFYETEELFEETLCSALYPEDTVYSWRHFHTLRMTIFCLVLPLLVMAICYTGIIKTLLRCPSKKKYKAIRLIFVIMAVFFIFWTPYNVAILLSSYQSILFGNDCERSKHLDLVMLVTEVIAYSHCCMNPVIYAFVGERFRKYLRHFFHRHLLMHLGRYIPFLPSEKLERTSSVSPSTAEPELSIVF
smiles,measurement,setting,value
CC1=CCC[C@H]1NC(=O)Nc1ccc(Cl)c(S(=O)(=O)[C@@]2(C)CCOC2)c1O,EC50,[1],> 10 µM
same,Cmax,[2],728 ng/mL
same,IC50,[3],> 10 µM
same,EC50,[4],> 10 µM
same,IC50,[5],> 10 µM
same,EC50,[6],> 10 µM
same,IC50,[7],3.8 µM
same,IC50,[8],> 10 µM
same,IC50,[9],> 10 µM
same,inhibition,Mus musculus,Dose-dependent effect
same,half-life,[10],258 min
same,EC50,[11],> 10 µM
same,EC50,[12],> 10 µM
same,IC50,[13],> 10 µM
same,EC50,[14],> 10 µM
same,CLH,[15],1.8 mL/min/g
same,IC50,[16],5.9 nM
same,solubility at 4 h,[17],21 µg/mL
same,bioavailability,[18],47%
same,Vd,[19],2.1 L/kg
same,IC50,[20],> 10 µM
same,"Papp at 1.5 h, 3 µM",[21],25.4 ×10⁻⁶ cm/s
same,half-life,[22],216 min
same,EC50,[23],> 10 µM
same,CLH,[24],7.7 mL/min/g
same,Tmax,[25],1.1 h
same,IC50,[26],> 10 µM
same,EC50,[27],> 10 µM
same,EC50,[28],> 10 µM
same,AUC/dose,Rattus norvegicus [29],1829 ng·h/mL/mg/kg
same,EC50,[30],> 10 µM
same,IC50,[31],> 10 µM
same,CLH,[32],0.79 mL/min/g
same,AUC/dose,Rattus norvegicus [33],860 ng·h/mL/mg/kg
same,IC50,[34],> 10 µM
